Reference: ChEMBL document CHEMBL4400576, “Identification of Pyrazolo[1,5-a]pyridine-3-carboxamide Diaryl Derivatives as Drug Resistant Antituberculosis Agents” (ACS Med Chem Lett, 2019)
Converted amounts (≈) assume the structure as drawn.

Tests used:
[1] = tested on: Mycobacterium tuberculosis; assay: Antibacterial activity against Mycobacterium tuberculosis H37Rv after 7 days by microplate alamar blue assay; assay type: functional; conditions: 168 h
Summary of the method: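 MIC against H37Rv by MABA. Primary screen run at 0.02 to 5 μg/mL. Compounds retested at 0.002 to 0.5 μg/mL.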

Vero = assay: Cytotoxicity against African green monkey Vero cells measured after 72 hrs by CellTiter 96 aqueous non-radioactive cell proliferation assay; assay type: cell-based; conditions: Chlorocebus sabaeus
Summary of the method: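 Vero cells were exposed to compound, and cytotoxicity was reported as IC50 in µg/mL.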

[2] = Selectivity index, ratio of IC50 for African green monkey Vero cells to MIC>=90 for Mycobacterium tuberculosis H37Rv; assay type: toxicity; conditions: read-out: Selectivity Index
Summary of the method: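 SI is Vero cell IC50 divided by MABA MIC against H37Rv, with MIC tested at 0.002 to 0.5 μg/mL.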

[3] = Half life in Sprague-Dawley rat at 10 mg/kg, po by LC-MS/MS analysis; assay type: ADME, organism-based; conditions: in vivo
Summary of the method: (§1)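 Rats received a single dose of compound, either intravenously at 2.5 mg/kg or orally at 10 mg/kg, in separate arms. Plasma parameters were AUC0-∞ (h*µg/L), Cmax (µg/L), Tmax, T1/2 and MRT (h). Oral bioavailability F (%) was derived from the oral and intravenous arms.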

[4] = Tmax in Sprague-Dawley rat at 10 mg/kg, po by LC-MS/MS analysis; assay type: ADME, organism-based; conditions: in vivo; summary of the method: as §1
[5] = AUC (0 to infinity) in Sprague-Dawley rat at 2.5 mg/kg, iv by LC-MS/MS analysis; assay type: ADME, organism-based; set-up: dose 2.5 mg/kg, route intravenous, time infinity; conditions: in vivo; summary of the method: as §1
[6] = AUC (0 to infinity) in Sprague-Dawley rat at 10 mg/kg, po by LC-MS/MS analysis; assay type: ADME, organism-based; set-up: dose 10 mg/kg, route oral, time infinity; conditions: in vivo; summary of the method: as §1
[7] = MRT (0 to infinity) in Sprague-Dawley rat at 2.5 mg/kg, iv by LC-MS/MS analysis; assay type: ADME, organism-based; conditions: in vivo; summary of the method: as §1
[8] = Tmax in Sprague-Dawley rat at 2.5 mg/kg, iv by LC-MS/MS analysis; assay type: ADME, organism-based; conditions: in vivo; summary of the method: as §1
[9] = Cmax in Sprague-Dawley rat at 2.5 mg/kg, iv by LC-MS/MS analysis; assay type: ADME, organism-based; set-up: dose 2.5 mg/kg, route intravenous; conditions: in vivo; summary of the method: as §1
[10] = MRT (0 to infinity) in Sprague-Dawley rat at 10 mg/kg, po by LC-MS/MS analysis; assay type: ADME, organism-based; conditions: in vivo; summary of the method: as §1
[11] = Cmax in Sprague-Dawley rat at 10 mg/kg, po by LC-MS/MS analysis; assay type: ADME, organism-based; set-up: dose 10 mg/kg, route oral; conditions: in vivo; summary of the method: as §1
[12] = Oral bioavailability in Sprague-Dawley rat at 10 mg/kg by LC-MS/MS analysis; assay type: ADME, organism-based; conditions: in vivo; summary of the method: as §1
[13] = Half life in Sprague-Dawley rat at 2.5 mg/kg, iv by LC-MS/MS analysis; assay type: ADME, organism-based; conditions: in vivo; summary of the method: as §1

| SMILES | MIC90 [1] | IC50 (Vero) | selectivity ratio [2] | other results |
| --- | --- | --- | --- | --- |
| COc1ccn2nc(C)c(C(=O)NCc3nnc(-c4ccc(OC(F)(F)F)cc4)o3)c2c1 | > 5 µg/mL | – | – | – |
| COc1ccn2nc(C)c(C(=O)NCc3ccc(-c4ccc(OC(F)(F)F)cc4)c(OC)c3)c2c1 | – | 11.8 µg/mL (≈ 24.3 µM) | 1680 | – |
| COc1ccn2nc(C)c(C(=O)NCc3ncc(-c4ccc(OC(F)(F)F)cc4)[nH]3)c2c1 | > 5 µg/mL | – | – | – |
| COc1ccn2nc(C)c(C(=O)NCc3ccc(-c4ccc(OC(F)(F)F)cc4)cc3C)c2c1 | 0.57 µg/mL (≈ 1.21 µM) | – | – | – |
| COc1ccn2nc(C)c(C(=O)NCc3ccc(-c4ccc(OC(F)(F)F)cc4)cc3F)c2c1 | – | > 50 µg/mL | > 7140 | – |
| COc1ccn2nc(C)c(C(=O)NCc3ccc(-c4ccc(OC(F)(F)F)cc4)c(C(F)(F)F)c3)c2c1 | – | 11.6 µg/mL (≈ 22.2 µM) | 402 | – |
| COc1ccn2nc(C)c(C(=O)NCc3ccc(-c4ccc(OC(F)(F)F)cc4)cc3OC)c2c1 | 0.28 µg/mL (≈ 0.577 µM) | – | – | – |
| COc1ccn2nc(C)c(C(=O)NCc3ccc(-c4ccc(OC(F)(F)F)cc4)s3)c2c1 | – | > 50 µg/mL | > 25000 | – |
| COc1ccn2nc(C)c(C(=O)NCc3ccc(-c4ccc(OC(F)(F)F)cc4)nc3)c2c1 | – | 28.4 µg/mL (≈ 62.2 µM) | 535 | – |
| COc1ccn2nc(C)c(C(=O)NCc3ncc(-c4ccc(OC(F)(F)F)cc4)o3)c2c1 | 1.96 µg/mL (≈ 4.39 µM) | – | – | – |
| COc1ccn2nc(C)c(C(=O)NCc3cn(-c4ccc(OC(F)(F)F)cc4)nn3)c2c1 | > 5 µg/mL | – | – | – |
| COc1ccn2nc(C)c(C(=O)NCc3cnc(-c4ccc(OC(F)(F)F)cc4)s3)c2c1 | 0.53 µg/mL (≈ 1.15 µM) | – | – | – |
| COc1ccn2nc(C)c(C(=O)NCc3ccc(-c4ccc(OC(F)(F)F)cc4)cc3C(F)(F)F)c2c1 | > 5 µg/mL | – | – | – |
| COc1ccn2nc(C)c(C(=O)NCc3ccc(-c4ccc(OC(F)(F)F)cc4)cn3)c2c1 | – | > 50 µg/mL | > 25000 | half-life [3]: 5.1 h; Tmax [4]: 4.67 h; AUC(0-inf) [5]: 9000 ng·h/mL; AUC(0-inf) [6]: 15600 ng·h/mL; MRT inf [7]: 4.02 h; Tmax [8]: 4.8 min; Cmax [9]: 4150 ng/mL; MRT inf [10]: 8.21 h; Cmax [11]: 1430 ng/mL; bioavailability [12]: 41%; half-life [13]: 3.49 h |
| COc1ccn2nc(C)c(C(=O)NCc3ccc(-c4ccc(OC(F)(F)F)cc4)c(F)c3)c2c1 | – | > 50 µg/mL | > 25000 | – |
| COc1ccn2nc(C)c(C(=O)NCc3ccc(-c4ccc(OC(F)(F)F)cc4)c(C)c3)c2c1 | – | 3.15 µg/mL (≈ 6.71 µM) | 242 | – |
| COc1nc2ccc(Br)cc2cc1[C@@H](c1ccccc1)[C@@](O)(CCN(C)C)c1cccc2ccccc12 [BEDAQUILINE] | 0.02 to 0.03 µg/mL (≈ 0.036 to 0.054 µM) | > 10 µg/mL | > 500 | – |
| NNC(=O)c1ccncc1 [ISONIAZID] | 0.239 to 0.48 µg/mL (≈ 1.74 to 3.5 µM) | – | – | – |
| CC(=O)NC[C@H]1CN(c2ccc(N3CCOCC3)c(F)c2)C(=O)O1 [LINEZOLID] | 1.25 to 3.27 µg/mL (≈ 3.72 to 9.69 µM) | – | – | – |
| CO[C@H]1/C=C/O[C@@]2(C)Oc3c(C)c(O)c4c(O)c(c(/C=N/N5CCN(C)CC5)c(O)c4c3C2=O)NC(=O)/C(C)=C\C=C\[C@H](C)[C@H](O)[C@@H](C)[C@@H](O)[C@@H](C)[C@H](OC(C)=O)[C@@H]1C [RIFAMPIN] | – | > 100 µg/mL | > 12500 | – |
